Data from ChEMBL document CHEMBL4689842, “EUbOPEN Chemogenomics Library wave 1” (2021).

How the values were obtained:
Format in all cases: toxicity, cell-based
HEK-293T [1] = assay: Multiplex assay against HEK293T; conditions: human;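 on Population Tubulin-Different-Phenotype (%): share of the cells with healthy nuclei that show this phenotype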
Summary of the method: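 Phenotypes for tubulin, mitochondrial mass and membrane permeability are expressed as per cents of healthy-nucleus cells. Cells were stained live at seeding with Hoechst33342, BioTracker Green Microtubule Cytoskeleton Dye, MitoTracker Red and Annexin V Alexa Fluor 680, then imaged after compound addition on a CQ1 microscope at 37°C and 5% CO2. Machine-learning gating in CellPathfinder separated Hoechst high-intensity objects from normal cells, divided normal cells by nuclear state (healthy, pyknosed, fragmented) and divided pyknosed cells into mitotic or apoptotic.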

HEK-293T [2] = assay: Incucyte cell viability with HEK293T; conditions: human, 10 µM, compound concentration 10 uM; further: filed as whole numbers so only -1 and 0 and 1 occur
Fibroblast = assay: Incucyte cell viability with human fibroblast; conditions: 10 µM, compound concentration 10 uM; further: filed as whole numbers so only -1 and 0 and 1 occur
[3] = 12 h, 1 µM, compound concentration 1 uM, replicate 1
[4] = 12 h, 1 µM, compound concentration 1 uM, replicate 2
[5] = 12 h, 10 µM, compound concentration 10 uM, replicate 1
[6] = 12 h, 10 µM, compound concentration 10 uM, replicate 2
[7] = 24 h, 1 µM, compound concentration 1 uM, replicate 1
[8] = 24 h, 1 µM, compound concentration 1 uM, replicate 2
[9] = 24 h, 10 µM, compound concentration 10 uM, replicate 1
[10] = 24 h, 10 µM, compound concentration 10 uM, replicate 2
[11] = 48 h, 1 µM, compound concentration 1 uM, replicate 1
[12] = 48 h, 1 µM, compound concentration 1 uM, replicate 2
[13] = 48 h, 10 µM, compound concentration 10 uM, replicate 1
[14] = 48 h, 10 µM, compound concentration 10 uM, replicate 2
[15] = 0 h, replicate number 1, timepoint 0 hours
[16] = 6 h, replicate number 1, timepoint 6 hours
[17] = 12 h, replicate number 1, timepoint 12 hours
[18] = 18 h, replicate number 1, timepoint 18 hours
[19] = 24 h, replicate number 1, timepoint 24 hours

CCCn1c(=O)c2[nH]c(C34CC5CC(CC3C5)C4)nc2n(CCC)c1=O [ROLOFYLLINE]
Population Apoptotic (%) (HEK-293T [1]; [3]): 63%
Population Fragmented Nuclei (%) (HEK-293T [1]; [3]): 14%
Population Healthy Nuclei (%) (HEK-293T [1]; [3]): 30%
Population Hoechst High Intensity Objects (%) (HEK-293T [1]; [3]): 15%
Population Membrane Permeable-Phenotype (%) (HEK-293T [1]; [3]): 3%
Population Mitochondria Different-Phenotype (%) (HEK-293T [1]; [3]): 84%
Population Mitotic Cells (%) (HEK-293T [1]; [3]): 36%
Population Normal (%) (HEK-293T [1]; [3]): 84%
Population Pyknosed Nuclei (%) (HEK-293T [1]; [3]): 55%
Population Tubulin-Different-Phenotype (%) (HEK-293T [1]; [3]): 70%
Total Cell Count (HEK-293T [1]; [3]): 200
Population Apoptotic (%) (HEK-293T [1]; [4]): 12%
Population Fragmented Nuclei (%) (HEK-293T [1]; [4]): 6%
Population Healthy Nuclei (%) (HEK-293T [1]; [4]): 43%
Population Hoechst High Intensity Objects (%) (HEK-293T [1]; [4]): 4%
Population Membrane Permeable-Phenotype (%) (HEK-293T [1]; [4]): 10%
Population Mitochondria Different-Phenotype (%) (HEK-293T [1]; [4]): 18%
Population Mitotic Cells (%) (HEK-293T [1]; [4]): 87%
Population Normal (%) (HEK-293T [1]; [4]): 95%
Population Pyknosed Nuclei (%) (HEK-293T [1]; [4]): 50%
Population Tubulin-Different-Phenotype (%) (HEK-293T [1]; [4]): 15%
Total Cell Count (HEK-293T [1]; [4]): 185
Population Apoptotic (%) (HEK-293T [1]; [5]): 78%
Population Fragmented Nuclei (%) (HEK-293T [1]; [5]): 12%
Population Healthy Nuclei (%) (HEK-293T [1]; [5]): 28%
Population Hoechst High Intensity Objects (%) (HEK-293T [1]; [5]): 15%
Population Membrane Permeable-Phenotype (%) (HEK-293T [1]; [5]): 1%
Population Mitochondria Different-Phenotype (%) (HEK-293T [1]; [5]): 96%
Population Mitotic Cells (%) (HEK-293T [1]; [5]): 21%
Population Normal (%) (HEK-293T [1]; [5]): 84%
Population Pyknosed Nuclei (%) (HEK-293T [1]; [5]): 59%
Population Tubulin-Different-Phenotype (%) (HEK-293T [1]; [5]): 80%
Total Cell Count (HEK-293T [1]; [5]): 256
Population Apoptotic (%) (HEK-293T [1]; [6]): 41%
Population Fragmented Nuclei (%) (HEK-293T [1]; [6]): 5%
Population Healthy Nuclei (%) (HEK-293T [1]; [6]): 24%
Population Hoechst High Intensity Objects (%) (HEK-293T [1]; [6]): 9%
Population Membrane Permeable-Phenotype (%) (HEK-293T [1]; [6]): 12%
Population Mitochondria Different-Phenotype (%) (HEK-293T [1]; [6]): 84%
Population Mitotic Cells (%) (HEK-293T [1]; [6]): 58%
Population Normal (%) (HEK-293T [1]; [6]): 90%
Population Pyknosed Nuclei (%) (HEK-293T [1]; [6]): 69%
Population Tubulin-Different-Phenotype (%) (HEK-293T [1]; [6]): 87%
Total Cell Count (HEK-293T [1]; [6]): 143
Population Apoptotic (%) (HEK-293T [1]; [7]): 50%
Population Fragmented Nuclei (%) (HEK-293T [1]; [7]): 14%
Population Healthy Nuclei (%) (HEK-293T [1]; [7]): 32%
Population Hoechst High Intensity Objects (%) (HEK-293T [1]; [7]): 22%
Population Membrane Permeable-Phenotype (%) (HEK-293T [1]; [7]): 1%
Population Mitochondria Different-Phenotype (%) (HEK-293T [1]; [7]): 77%
Population Mitotic Cells (%) (HEK-293T [1]; [7]): 49%
Population Normal (%) (HEK-293T [1]; [7]): 77%
Population Pyknosed Nuclei (%) (HEK-293T [1]; [7]): 53%
Population Tubulin-Different-Phenotype (%) (HEK-293T [1]; [7]): 83%
Total Cell Count (HEK-293T [1]; [7]): 212
Population Apoptotic (%) (HEK-293T [1]; [8]): 15%
Population Fragmented Nuclei (%) (HEK-293T [1]; [8]): 4%
Population Healthy Nuclei (%) (HEK-293T [1]; [8]): 59%
Population Hoechst High Intensity Objects (%) (HEK-293T [1]; [8]): 3%
Population Membrane Permeable-Phenotype (%) (HEK-293T [1]; [8]): 11%
Population Mitochondria Different-Phenotype (%) (HEK-293T [1]; [8]): 17%
Population Mitotic Cells (%) (HEK-293T [1]; [8]): 85%
Population Normal (%) (HEK-293T [1]; [8]): 96%
Population Pyknosed Nuclei (%) (HEK-293T [1]; [8]): 36%
Population Tubulin-Different-Phenotype (%) (HEK-293T [1]; [8]): 38%
Total Cell Count (HEK-293T [1]; [8]): 228
Population Apoptotic (%) (HEK-293T [1]; [9]): 77%
Population Fragmented Nuclei (%) (HEK-293T [1]; [9]): 13%
Population Healthy Nuclei (%) (HEK-293T [1]; [9]): 31%
Population Hoechst High Intensity Objects (%) (HEK-293T [1]; [9]): 14%
Population Membrane Permeable-Phenotype (%) (HEK-293T [1]; [9]): 2%
Population Mitochondria Different-Phenotype (%) (HEK-293T [1]; [9]): 97%
Population Mitotic Cells (%) (HEK-293T [1]; [9]): 22%
Population Normal (%) (HEK-293T [1]; [9]): 85%
Population Pyknosed Nuclei (%) (HEK-293T [1]; [9]): 54%
Population Tubulin-Different-Phenotype (%) (HEK-293T [1]; [9]): 71%
Total Cell Count (HEK-293T [1]; [9]): 255
Population Apoptotic (%) (HEK-293T [1]; [10]): 40%
Population Fragmented Nuclei (%) (HEK-293T [1]; [10]): 7%
Population Healthy Nuclei (%) (HEK-293T [1]; [10]): 38%
Population Hoechst High Intensity Objects (%) (HEK-293T [1]; [10]): 7%
Population Membrane Permeable-Phenotype (%) (HEK-293T [1]; [10]): 22%
Population Mitochondria Different-Phenotype (%) (HEK-293T [1]; [10]): 75%
Population Mitotic Cells (%) (HEK-293T [1]; [10]): 60%
Population Normal (%) (HEK-293T [1]; [10]): 92%
Population Pyknosed Nuclei (%) (HEK-293T [1]; [10]): 53%
Population Tubulin-Different-Phenotype (%) (HEK-293T [1]; [10]): 87%
Total Cell Count (HEK-293T [1]; [10]): 150
Population Apoptotic (%) (HEK-293T [1]; [11]): 50%
Population Fragmented Nuclei (%) (HEK-293T [1]; [11]): 20%
Population Healthy Nuclei (%) (HEK-293T [1]; [11]): 27%
Population Hoechst High Intensity Objects (%) (HEK-293T [1]; [11]): 23%
Population Membrane Permeable-Phenotype (%) (HEK-293T [1]; [11]): 4%
Population Mitochondria Different-Phenotype (%) (HEK-293T [1]; [11]): 61%
Population Mitotic Cells (%) (HEK-293T [1]; [11]): 49%
Population Normal (%) (HEK-293T [1]; [11]): 76%
Population Pyknosed Nuclei (%) (HEK-293T [1]; [11]): 52%
Population Tubulin-Different-Phenotype (%) (HEK-293T [1]; [11]): 70%
Total Cell Count (HEK-293T [1]; [11]): 227
Population Apoptotic (%) (HEK-293T [1]; [12]): 8%
Population Fragmented Nuclei (%) (HEK-293T [1]; [12]): 6%
Population Healthy Nuclei (%) (HEK-293T [1]; [12]): 78%
Population Hoechst High Intensity Objects (%) (HEK-293T [1]; [12]): 4%
Population Membrane Permeable-Phenotype (%) (HEK-293T [1]; [12]): 14%
Population Mitochondria Different-Phenotype (%) (HEK-293T [1]; [12]): 7%
Population Mitotic Cells (%) (HEK-293T [1]; [12]): 91%
Population Normal (%) (HEK-293T [1]; [12]): 95%
Population Pyknosed Nuclei (%) (HEK-293T [1]; [12]): 15%
Population Tubulin-Different-Phenotype (%) (HEK-293T [1]; [12]): 30%
Total Cell Count (HEK-293T [1]; [12]): 417
Population Apoptotic (%) (HEK-293T [1]; [13]): 64%
Population Fragmented Nuclei (%) (HEK-293T [1]; [13]): 18%
Population Healthy Nuclei (%) (HEK-293T [1]; [13]): 31%
Population Hoechst High Intensity Objects (%) (HEK-293T [1]; [13]): 12%
Population Membrane Permeable-Phenotype (%) (HEK-293T [1]; [13]): 4%
Population Mitochondria Different-Phenotype (%) (HEK-293T [1]; [13]): 98%
Population Mitotic Cells (%) (HEK-293T [1]; [13]): 35%
Population Normal (%) (HEK-293T [1]; [13]): 87%
Population Pyknosed Nuclei (%) (HEK-293T [1]; [13]): 50%
Population Tubulin-Different-Phenotype (%) (HEK-293T [1]; [13]): 87%
Total Cell Count (HEK-293T [1]; [13]): 257
Population Apoptotic (%) (HEK-293T [1]; [14]): 67%
Population Fragmented Nuclei (%) (HEK-293T [1]; [14]): 11%
Population Healthy Nuclei (%) (HEK-293T [1]; [14]): 55%
Population Hoechst High Intensity Objects (%) (HEK-293T [1]; [14]): 7%
Population Membrane Permeable-Phenotype (%) (HEK-293T [1]; [14]): 16%
Population Mitochondria Different-Phenotype (%) (HEK-293T [1]; [14]): 62%
Population Mitotic Cells (%) (HEK-293T [1]; [14]): 32%
Population Normal (%) (HEK-293T [1]; [14]): 92%
Population Pyknosed Nuclei (%) (HEK-293T [1]; [14]): 32%
Population Tubulin-Different-Phenotype (%) (HEK-293T [1]; [14]): 86%
Total Cell Count (HEK-293T [1]; [14]): 185
Growth Rate (HEK-293T [2]; [15]): 0
Growth Rate (HEK-293T [2]; [16]): 0
Growth Rate (HEK-293T [2]; [17]): 0
Growth Rate (HEK-293T [2]; [18]): 0
Growth Rate (HEK-293T [2]; [19]): 0
Growth Rate (Fibroblast; [15]): 0
Growth Rate (Fibroblast; [16]): 0
Growth Rate (Fibroblast; [17]): 0
Growth Rate (Fibroblast; [18]): 0
Growth Rate (Fibroblast; [19]): 0
